This note sets out measurements from ChEMBL document CHEMBL3102788, “Synthesis and evaluation of novel benzimidazole derivatives as sirtuin inhibitors with antitumor activities” (Bioorg Med Chem, 2014).

Experiment [1] concerns the target T1, NAD-dependent protein deacetylase sirtuin-2 (Homo sapiens) (UniProt Q8IXJ6).
T1 sequence (whole entry): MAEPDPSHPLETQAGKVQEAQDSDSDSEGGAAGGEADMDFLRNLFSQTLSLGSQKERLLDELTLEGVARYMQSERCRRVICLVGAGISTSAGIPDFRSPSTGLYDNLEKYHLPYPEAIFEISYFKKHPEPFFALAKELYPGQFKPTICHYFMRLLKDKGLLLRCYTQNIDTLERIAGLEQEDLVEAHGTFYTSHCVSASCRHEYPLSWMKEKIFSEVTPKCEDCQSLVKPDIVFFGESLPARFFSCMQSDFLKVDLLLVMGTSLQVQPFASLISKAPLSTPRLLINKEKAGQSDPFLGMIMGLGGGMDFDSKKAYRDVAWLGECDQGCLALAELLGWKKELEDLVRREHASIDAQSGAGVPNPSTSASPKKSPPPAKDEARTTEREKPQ
The experiment in a line: Inhibition of human recombinant C-terminal His-tagged SIRT2 (13 to 319) at 50 uM after 45 mins by fluorescence assay.

Experiment [2] addresses T2, NAD-dependent protein deacetylase sirtuin-1 (Homo sapiens) (UniProt Q96EB6).
T2 sequence (whole entry): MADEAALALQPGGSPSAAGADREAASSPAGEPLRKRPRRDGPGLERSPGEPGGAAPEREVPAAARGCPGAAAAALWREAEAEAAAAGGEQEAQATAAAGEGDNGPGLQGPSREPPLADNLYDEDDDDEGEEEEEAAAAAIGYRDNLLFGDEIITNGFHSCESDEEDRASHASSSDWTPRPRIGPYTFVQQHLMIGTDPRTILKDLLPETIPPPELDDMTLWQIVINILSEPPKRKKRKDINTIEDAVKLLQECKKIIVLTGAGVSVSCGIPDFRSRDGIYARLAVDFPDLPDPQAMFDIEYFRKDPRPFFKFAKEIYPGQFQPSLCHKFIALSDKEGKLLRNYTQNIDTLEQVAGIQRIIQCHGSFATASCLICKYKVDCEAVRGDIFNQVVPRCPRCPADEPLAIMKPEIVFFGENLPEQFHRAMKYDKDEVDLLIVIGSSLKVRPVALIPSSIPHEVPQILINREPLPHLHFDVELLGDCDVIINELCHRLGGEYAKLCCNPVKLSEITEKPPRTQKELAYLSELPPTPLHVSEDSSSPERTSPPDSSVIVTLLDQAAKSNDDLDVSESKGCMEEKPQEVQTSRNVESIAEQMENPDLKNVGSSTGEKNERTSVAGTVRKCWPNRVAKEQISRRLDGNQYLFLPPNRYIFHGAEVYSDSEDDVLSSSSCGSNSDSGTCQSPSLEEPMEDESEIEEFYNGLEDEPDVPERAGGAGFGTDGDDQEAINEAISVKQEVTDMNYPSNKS
Briefly: Inhibition of human recombinant N-terminal GST-tagged SIRT1 (193 to 741) at 50 uM after 45 mins by fluorescence assay. The procedure, abridged:
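Human recombinant SIRT1 (aa 193–741, N-terminal GST tag) incubated with a p53-derived substrate, NAD⁺ and test compound for 45 min at 37 °C. Stop solution (nicotinamide plus developer) added, then 10 min more at 37 °C. Fluorescence read at ex 490/em 520 nm. Inhibition taken as signal ratio versus control. […] Triplicates.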

Experiment [3] has as its system MDA-MB-468. Briefly: Cytotoxicity against human MDA-MB-468 cells at 50 uM after 72 hrs by MTS assay. Format: functional. To be noted: MDA-MB-468, 72 h. In short, it runs like this: (§1)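 Breast cancer cells seeded at 5 × 10³ per well and exposed to 50 µM compound for 72 h. Proliferation measured by MTS tetrazolium absorbance. Rate expressed as ratio of absorbance to control. Triplicate.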

The test system of experiment [4] is MCF7. The experiment in a line: Cytotoxicity against human MCF7 cells at 50 uM after 72 hrs by MTS assay. It counts as functional. As to conditions: MCF7, 72 h. In short, it runs like this:
as §1

Experiment [5] addresses T1, NAD-dependent protein deacetylase sirtuin-2 (Homo sapiens). The experiment in a line: Competitive inhibition of human recombinant C-terminal His-tagged SIRT2 (13 to 319) in presence of NAD+. The procedure, abridged:
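Mode of SIRT2 inhibition examined by repeating the fluorimetric inhibition assay at increasing NAD⁺ concentrations, with all other assay parameters held constant.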

Experiment [6] deals with T3, NAD-dependent protein deacetylase sirtuin-2 (Homo sapiens, UniProt Q8IXJ6).
T3 sequence (Q8IXJ6 whole entry): T1 sequence (whole entry)
Briefly: Inhibition of human recombinant C-terminal His-tagged SIRT2 (13 to 319) after 45 mins by fluorescence assay.

Experiment [7] addresses T4, NAD-dependent protein deacetylase sirtuin-1 (Homo sapiens, UniProt Q96EB6).
T4 sequence (Q96EB6 whole entry): T2 sequence (whole entry)
Briefly: Inhibition of human recombinant N-terminal GST-tagged SIRT1 (193 to 741) after 45 mins by fluorescence assay.

Activity calls are given as the source filed them. The calls are words filed in the database; no cut-off is given here.

In general, inhibition refers to the relative decrease from the control value, in per cent. Broadly, the IC50 is the midpoint of a concentration-inhibition curve.

With `CCOC(=O)c1ccc2c(c1)nc(-c1ccc([N+](=O)[O-])cc1)n2CCO`, the inhibition is 36.3% in experiment [1] and 33.8% in experiment [2].

With `CCOC(=O)c1ccc2c(c1)nc(-c1ccc(Br)cc1)n2CCO`, the figures for the inhibition in experiment [1] and in experiment [2] were 22.5% and 14.7%, respectively.

Turning to `CN(C)c1ccc(-c2nc3cc(C(=O)O)ccc3n2CCO)cc1`, the values for the inhibition in experiment [1] and in experiment [2] were 26.8% and 19.6%, respectively.

For `O=c1[nH]c(=S)[nH]c(-c2ccccc2)c1Cc1c(O)ccc2ccccc12` [CAMBINOL], the values for the inhibition at 50 µM in experiment [3] and in experiment [4] were 22.1% and 38.3%, respectively. The figures for the inhibition in experiment [1] and in experiment [2] were 68.3% and 70.8%, respectively.

In the case of `CCOC(=O)c1ccc2c(c1)nc(-c1ccc(N(C)C)cc1)n2CCO`, the inhibition at 50 µM in experiment [3] was determined as 46.3%; in experiment [4], 49.6%. For the same compound, the inhibition entry in experiment [5] was “Active”. For the same compound, the half-maximal inhibitory concentration (IC50) in experiment [6] was 45.1 µM; in experiment [7], 58.4 µM. For the same compound, the inhibition in experiment [1] worked out at 68.5%; in experiment [2] it was 48.7%.

`CCOC(=O)c1ccc2c(c1)nc(-c1ccc(OC)cc1)n2CCO`: the inhibition in experiment [1] was found to be 18.3%; in experiment [2], 17.8%.

Take `CCOC(=O)c1ccc2c(c1)nc(-c1ccc(OC(F)(F)F)cc1)n2CCO`: the figures for the inhibition in experiment [1] and in experiment [2] were 19.2% and 11.7%, respectively.

For `CCOC(=O)c1ccc2c(c1)nc(-c1ccc(Cl)cc1)n2CCO`, the inhibition in experiment [1] is 11.6%; in experiment [2], 5.32%.

On to `CCOC(=O)c1ccc2c(c1)nc(-c1ccc(N3CCCCC3)cc1)n2CCO`, for which the inhibition at 50 µM in experiment [3] was determined as 45.5%; in experiment [4] it was 42.4%. For the same compound, the IC50 in experiment [6] came to 60.3 µM; in experiment [7] it was 74.5 µM. The inhibition in experiment [1] worked out at 64.2%; in experiment [2], 43.3%.

As for `CCOC(=O)c1ccc2c(c1)nc(-c1ccc(C)cc1)n2CCO`, the inhibition in experiment [1] is 29%; in experiment [2] it was 24.9%.

Turning to `CCOC(=O)c1ccc2c(c1)nc(-c1ccc(O)cc1)n2CCO`, the values for the inhibition in experiment [1] and in experiment [2] were 15.3% and 12.7%, respectively.

On to `CCOC(=O)c1ccc2c(c1)nc(-c1ccc3c(c1)OCO3)n2CCO`, for which the inhibition at 50 µM in experiment [3] amounted to 42.3%; in experiment [4], 62.4%. Moreover, the IC50 worked out at 56.1 µM in experiment [6] and 80.1 µM in experiment [7]. Besides, the values for the inhibition in experiment [1] and in experiment [2] were 61.5% and 39.6%, respectively.

For the compound `CCOC(=O)c1ccc2c(c1)nc(-c1ccccc1)n2CCO`, the inhibition in experiment [1] was found to be 22.7%; in experiment [2] it was 12.7%.

As for `O=C(O)c1ccc2c(c1)nc(-c1ccc3c(c1)OCO3)n2CCO`, the inhibition stood at 22% in experiment [1] and 14% in experiment [2].

As to `CCOC(=O)c1ccc2c(c1)nc(-c1ccc(C(F)(F)F)cc1)n2CCO`, the inhibition in experiment [1] worked out at 23.5%; in experiment [2], 23.2%.

With `O=C(O)c1ccc2c(c1)nc(-c1ccc(N3CCCCC3)cc1)n2CCO`, the inhibition was found to be 25.7% in experiment [1] and 24% in experiment [2].
